{"data": "Experimental data pooled from the literature", "target": "Receptor tyrosine-protein kinase erbB-2 (ERBB2, Homo sapiens, UniProt P04626)"}
{"Compound": "Cc1cnn2ncc(-c3ccnc(N(C)C)n3)c2c1", "effect on": "binding", "concentration": "1 µM", "remaining binding [%]": 94}
{"Compound": "CNC(=O)[C@@H]1CC[C@@H](n2c(-c3ccc4cnccc4c3)nc3ccc(C(=O)NCc4cccc(C(N)=O)c4)cc32)C1", "effect on": "binding", "technique": "competition with immobilised ligand", "concentration": "1 µM", "remaining binding [%]": 100}
{"Compound": "O=C(NCC1CCOCC1)c1n[nH]cc1NC(=O)c1c(F)cccc1F", "effect on": "binding", "technique": "competition with immobilised ligand", "concentration": "1 µM", "remaining binding [%]": 90}
{"Compound": "O=C(Nc1cccnn1)N1CC(C/C=C/c2cncc(Oc3ccc(C(F)(F)F)cn3)n2)C1", "effect on": "cell-free assay", "technique": "competition with immobilised ligand", "concentration": "1 µM", "remaining binding [%]": 83}
{"Compound": "C[C@@H]1CN(c2ccc3ncc(-c4ccc5[nH]nc(C6CC6)c5c4)n3n2)C[C@H](C)O1", "effect on": "binding", "technique": "competition with immobilised ligand", "concentration": "0.5 µM", "remaining binding [%]": 68}
{"Compound": "COc1cnc(Nc2cccc(S(N)(=O)=O)c2)nc1N1CCN(c2ccccc2)C(=O)C1", "effect on": "binding", "technique": "competition with immobilised ligand", "concentration": "1 µM", "remaining binding [%]": 100}
{"Compound": "CS(=O)(=O)NCC[C@H](NC(=O)c1cncc2c1cnn2-c1ccc(F)cc1)c1ccnc(S(C)(=O)=O)c1", "effect on": "cell-free assay", "technique": "competition with immobilised ligand", "concentration": "1 µM", "remaining binding [%]": 100}
{"Compound": "N#Cc1ccccc1CSc1nnc2c(n1)[nH]c1ccccc12", "effect on": "binding", "technique": "competition with immobilised ligand", "concentration": "10 µM", "remaining binding [%]": 94}
{"Compound": "c1cncc(-c2cccc(Nc3nccc(NC4CCCCC4)n3)c2)c1", "effect on": "binding", "technique": "competition with immobilised ligand", "concentration": "10 µM", "remaining binding [%]": 51}
{"Compound": "CNCc1ccccc1-c1csc([C@H](C)Nc2nc(C)nc3cc(OC)c(OC)cc23)c1", "effect on": "cell-free assay", "technique": "competition with immobilised ligand", "concentration": "1 µM", "remaining binding [%]": 100}
{"Compound": "C[C@H]1CCN(c2nccc(-c3cnn4ncccc34)n2)C1", "effect on": "binding", "concentration": "1 µM", "remaining binding [%]": 94}
{"Compound": "C[C@@H](c1ccc(-n2cnc3c(N)ncnc32)cc1)N1CCc2nn(C)c(Cc3ccccc3)c2C1=O", "effect on": "binding", "technique": "competition with immobilised ligand", "concentration": "0.1 µM", "remaining binding [%]": 81}
{"Compound": "Cc1cnc(Nc2ccc(C(=O)N3CCC(N4CCCC4)CC3)cc2)nc1-c1cc2ccccc2s1", "effect on": "binding", "technique": "competition with immobilised ligand", "concentration": "1 µM", "remaining binding [%]": 64}
{"Compound": "CS(=O)(=O)N1CCCC(NC(=O)[C@H](CCC2CCCCC2)NC(=O)c2ccc(CNC(=O)c3cnc4ccccn34)cc2)C1 (stereo partly drawn)", "effect on": "cell-free assay", "technique": "competition with immobilised ligand", "concentration": "0.1 µM", "remaining binding [%]": 100}
{"Compound": "Nc1ncc2c(n1)-c1c([nH]c3ccc(C#CC4CC4)cc13)CCCC2", "effect on": "binding", "technique": "competition with immobilised ligand", "concentration": "1 µM", "remaining binding [%]": 91}
{"Compound": "C=CC(=O)N1CCC(C(=O)NCC(=O)N2CCN(c3nc(-c4cnc(N)nc4C(F)F)nc(N4CCOCC4)n3)CC2)CC1", "effect on": "binding", "technique": "competition with immobilised ligand", "concentration": "1 µM", "remaining binding [%]": 70}
{"Compound": "O=C(NCCCN1CCOCC1)c1ccc(Nc2ncc(Cl)c(-c3ccc(Cl)s3)n2)cc1", "effect on": "binding", "technique": "competition with immobilised ligand", "concentration": "1 µM", "remaining binding [%]": 80}
{"Compound": "C[C@@H](c1cccc(C#N)c1)n1cc(Cl)cc(C(N)=O)c1=N", "effect on": "cell-free assay", "technique": "competition with immobilised ligand", "concentration": "1 µM", "remaining binding [%]": 96}
{"Compound": "CN(CCCC(F)(F)F)c1nccc(-c2cnn3ncccc23)n1", "effect on": "binding", "concentration": "1 µM", "remaining binding [%]": 99}
{"Compound": "COc1cc(-c2cn(C3CCc4ccccc4N(CC(F)(F)F)C3=O)nn2)ccc1-n1ccc(C)n1 (stereo not drawn)", "effect on": "cell-free assay", "technique": "competition with immobilised ligand", "concentration": "1 µM", "remaining binding [%]": 100}
{"Compound": "CN(C)c1nccc(-c2cnc3ncccn23)n1", "effect on": "binding", "concentration": "1 µM", "remaining binding [%]": 0}
{"Compound": "COc1cccc(CNC(=O)c2nc3scc(COCc4ccc(C(=O)O)cc4)c3c(=O)[nH]2)c1", "effect on": "cell-free assay", "technique": "competition with immobilised ligand", "concentration": "1 µM", "remaining binding [%]": 97.2}
{"Compound": "N[C@H]1CCN(c2nccc(-c3cnn4ncccc34)n2)C1", "effect on": "binding", "concentration": "1 µM", "remaining binding [%]": 84}
{"Compound": "O=C(c1ccc(Nc2ncc(Cl)c(-c3ccc(Cl)s3)n2)cc1)N1CCC(N2CCCC2)CC1", "effect on": "binding", "technique": "competition with immobilised ligand", "concentration": "1 µM", "remaining binding [%]": 82}
